In ChEMBL document CHEMBL1154615, “Hydroxamates: relationships between structure and plasma stability” (J Med Chem, 2009):

Experiments:
[1] = Half life in rat at 100 mg/kg, po; assay type: ADME, organism-based; parameters: dose 100 mg/kg, route oral; conditions: in vivo
[2] = Half life in po dosed rat; assay type: ADME, organism-based; conditions: in vivo
[3] = (§1) Metabolic stability in Sprague-Dawley rat plasma at 10 uM by LC-MS/MS analysis; assay type: ADME, cell-free; conditions: Sprague-Dawley
How it was run: (§2)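 Pooled mixed-gender Sprague Dawley lithium-heparin rat plasma, 80 µL per time point in duplicate. Plasma is pre-incubated 5 min at 37 °C, then 30 min with 2 mM PMSF (final) where applied. Compound is added to 10 µM final in 1% DMSO. Quantified by LC-MSMS (MRM or SIM) against an internal standard with a per-compound calibration curve. Result is reported as t1/2.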

[4] = Stability in potassium phosphate buffer at pH 7.4; assay type: physicochemical
Plasma [5] = test: as §1; assay type: ADME, cell-free; conditions: 10 µM; how it was run: as §2
[6] = (§3) Metabolic stability in Sprague-Dawley rat plasma at 10 uM by LC-MS/MS analysis in presence of esterase inhibitor PMSF; assay type: ADME, cell-free; conditions: Sprague-Dawley, with PMSF (esterase inhibitor); how it was run: as §2
[7] = Stability in phosphate buffer saline at pH 7.4; assay type: physicochemical
Homo sapiens = species on record: Homo sapiens; test: Metabolic stability in human plasma by LC-MS/MS analysis
Plasma [8] = test: as §3; assay type: ADME, cell-free; conditions: 10 µM; how it was run: as §2
[9] = Half life in rat at 100 mg/kg, iv; assay type: ADME, organism-based; parameters: dose 100 mg/kg, route intravenous; conditions: in vivo

SMILES | half-life at 10 µM [3] [h] | Stability [4] | further results
CC(C)Cc1ccc(/C=C/C(=O)N(C)O)cc1 |  |  | half-life [1]: < 0.3 h
CC(=O)N1CCC(C(=O)NO)(S(=O)(=O)c2ccc(Oc3ccc(Cl)cc3)cc2)CC1 |  |  | half-life [2]: 0.86 h
CC(C)Cc1ccc(C(C)C(=O)NO)cc1 (centres undefined) [IBUPROXAM] |  |  | half-life [1]: 0.3 h
CC(C)Cc1ccc(C(=O)N(C)O)cc1 |  |  | half-life [1]: 0.3 h
CC(Cc1ccccc1)(C(=O)NO)C(=O)NCc1ccc(F)cc1 (centres undefined) | 3 | Stable | 
O=C(NCc1ccc(F)cc1)c1cc2ccccc2n(O)c1=O | > 48 | Stable | 
O=C(CCCc1ccccc1)NO [PHENYLBUTYRYLHYDROXAMIC ACID] |  | Stable | t1/2 (Plasma [5]): 2 h
CCOC(=O)[C@H](CCc1ccccc1)N[C@@H](C)C(=O)N1CCC[C@H]1C(=O)O | 0.05 |  | half-life at 10 µM [6]: > 24 h
O=C(CCCCCCC(=O)Nc1ccccc1)NO [VORINOSTAT] | 9.7 |  | 
O=C(NO)C1(S(=O)(=O)c2ccc(Oc3ccc(Cl)cc3)cc2)CCN(C2CC2)CC1 |  |  | half-life [2]: 0.74 h
O=C(NO)/C(=C\c1ccccc1)C(=O)NCc1ccc(F)cc1 | 22 | Stable | half-life [7]: > 24 h; half-life (Homo sapiens): > 24 h
O=C(/C=C/c1ccccc1)NO | 6.2 | Stable | 
CCN1CCC(C(=O)NO)(S(=O)(=O)c2ccc(Oc3ccc(Cl)cc3)cc2)CC1 |  |  | half-life [2]: 1.19 h
O=C(NO)c1ccccc1 [BENZOHYDROXAMATE] | > 24 | Stable | 
O=C(COc1ccccc1)NO | 3 | Stable | 
O=C(NO)C1(S(=O)(=O)c2ccc(Oc3ccc(Cl)cc3)cc2)CCNCC1 |  |  | half-life [2]: 1.8 h
O=C(NO)/C(=C/c1ccccc1)C(=O)NCc1ccc(F)cc1 | 4.1 | Stable | half-life [7]: > 24 h; half-life (Homo sapiens): > 24 h
O=C(NO)c1ccc(C#CC2CC2)cc1 | 4 | Stable | 
CC(C)Cc1ccc(CCC(=O)N(C)O)cc1 |  |  | half-life [1]: < 0.3 h
CN1CCC(C(=O)NO)(S(=O)(=O)c2ccc(Oc3ccc(Cl)cc3)cc2)CC1 |  |  | half-life [2]: 1.25 h
CC(C)Cc1ccc(C(C)C(=O)N(C)O)cc1 (centres undefined) |  |  | half-life [1]: > 0.3 h
CC(C)Cc1ccc(CC(=O)N(C)O)cc1 |  |  | half-life [1]: < 0.3 h
CN(O)C(=O)/C=C/c1ccc2ccccc2c1 |  |  | half-life [9]: 6 min

More lines, main results first:

half-life at 10 µM [3] [h] | Stability [4] | SMILES | further results
33 | Stable | CC(C(=O)NO)C(=O)NCc1ccc(F)cc1 (centres undefined) | 
22.3 | Stable | O=C(NO)C1(C(=O)NCc2ccc(F)cc2)CC1 | 
< 1 | Stable | CC(C)(C)OC(=O)N[C@H](Cc1ccccc1)C(=O)NO | 
19.9 | Stable | CC(C)(C(=O)NO)C(=O)NCc1ccc(F)cc1 | 
10.5 | Stable | O=C(CC(=O)NCc1ccc(F)cc1)NO | 
1 | Stable | CC1(C)ON=C(C(Cc2ccccc2)C(=O)NCc2ccc(F)cc2)O1 (centres undefined) | 
1.5 | Stable | O=C(CCc1ccccc1)NO | 
0.5 | Stable | CN(O)C(=O)C(Cc1ccccc1)C(=O)NCc1ccc(F)cc1 (centres undefined) | 
1.3 | Stable | O=C(Cc1ccc(F)cc1)NC(Cc1ccccc1)C(=O)NO (centres undefined) | 
1.4 | Stable | O=C(CCOc1ccccc1)NO | 
0.8 | Stable | O=C(NO)C(Cc1ccccc1)C(=O)NCc1ccc(F)cc1 (centres undefined) | t1/2 (Plasma [8]): 15 h; half-life [7]: > 24 h; half-life (Homo sapiens): > 24 h
> 24 | Stable | O=C(Cc1ccccc1)NO [PHENYLACETOHYDROXAMIC ACID] | 
